We go through ten compounds from ChEMBL document CHEMBL1275301, “Antihypertensive activity of newer 1,4-dihydro-5-pyrimidine carboxamides: synthesis and pharmacological evaluation” (2010).

Assay [1] has as its system Rattus norvegicus. The experiment in a line: Antihypertensive activity against DOCA-salt induced hypertension in albino rat assessed as reduction in systolic blood pressure at 10 mg/kg, po up to 360 mins by tail-cuff method. It is filed as functional, organism-based. The arrangement: dose 10 mg/kg. Particulars: Artery. Summed up: (§1)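 Rats given DOCA 20 mg/kg s.c. twice weekly in olive oil for 4 weeks, with 1% w/v NaCl as drinking water, reaching systolic 160–180 mm Hg. Rats were trained in restrainer and tail-cuff sessions. Compounds in 0.5% CMC were dosed at 10 mg/kg by oral feeding needle, with vehicle and nifedipine groups. BP was read before dosing and after, with the tail warmed at 37 °C for 2–5 min. Each compound was run three times in one week and readings averaged.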

Assay [2] relates to Rattus norvegicus. Description: Antihypertensive activity against DOCA-salt induced hypertension in albino rat assessed as reduction in systolic blood pressure at 10 mg/kg, po after 900 mins by tail-cuff method. In kind it is functional. Particulars: Artery, 15 h. In outline: as §1
In assay [3] the test system is Rattus norvegicus. The experiment in a line: Antihypertensive activity against DOCA-salt induced hypertension in albino rat assessed as reduction in systolic blood pressure at 10 mg/kg, po after 720 mins by tail-cuff method. It is filed as functional. Particulars: Artery, 12 h. In outline:
as §1

Assay [4] concerns Rattus norvegicus. The experiment in a line: Antihypertensive activity against DOCA-salt induced hypertension in albino rat assessed as reduction in systolic blood pressure at 10 mg/kg, po after 600 mins by tail-cuff method. It is filed as functional. As to conditions: Artery, 10 h. Summed up:
as §1

The test system of assay [5] is Rattus norvegicus. Description: Antihypertensive activity against DOCA-salt induced hypertension in albino rat assessed as reduction in systolic blood pressure at 10 mg/kg, po after 360 mins by tail-cuff method. It is filed as functional. As to conditions: Artery, 6 h. Summed up: as §1
Assay [6] has as its system Rattus norvegicus. The experiment in a line: Antihypertensive activity against DOCA-salt induced hypertension in albino rat assessed as reduction in systolic blood pressure at 10 mg/kg, po after 300 mins by tail-cuff method. It is filed as functional. As to conditions: Artery, 5 h. Summed up:
as §1

Assay [7] has as its system Rattus norvegicus. Description: Antihypertensive activity against DOCA-salt induced hypertension in albino rat assessed as reduction in systolic blood pressure at 10 mg/kg, po after 240 mins by tail-cuff method. In kind it is functional. Particulars: Artery, 4 h. Summed up:
as §1

The test system of assay [8] is Rattus norvegicus. Description: Antihypertensive activity against DOCA-salt induced hypertension in albino rat assessed as reduction in systolic blood pressure at 10 mg/kg, po after 180 mins by tail-cuff method. Particulars: Artery, 3 h. It is filed as functional. In outline:
as §1

Assay [9] deals with Rattus norvegicus. The experiment in a line: Antihypertensive activity against DOCA-salt induced hypertension in albino rat assessed as reduction in systolic blood pressure at 10 mg/kg, po after 120 mins by tail-cuff method. In kind it is functional. As to conditions: Artery, 2 h. In outline: as §1
Assay [10] has as its system Rattus norvegicus. Description: Antihypertensive activity against DOCA-salt induced hypertension in albino rat assessed as reduction in systolic blood pressure at 10 mg/kg, po after 60 mins by tail-cuff method. In kind it is functional. As to conditions: Artery, 1 h. In outline:
as §1

Assay [11] concerns Rattus norvegicus. Description: Antihypertensive activity against DOCA-salt induced hypertension in albino rat assessed as reduction in systolic blood pressure at 10 mg/kg, po after 30 mins by tail-cuff method. It is filed as functional. Particulars: Artery, 0.5 h. In outline: as §1
In assay [12] the test system is Rattus norvegicus. The experiment in a line: Antihypertensive activity against DOCA-salt induced hypertension in albino rat assessed as reduction in systolic blood pressure at 10 mg/kg, po after 15 mins by tail-cuff method. It is filed as functional. As to conditions: Artery, 0.25 h. In outline: as §1

The source made the active and inactive calls. The calls are words filed in the database; no cut-off is given here.

With `CC1=C(C(=O)Nc2ccc([N+](=O)[O-])cc2)C(c2cccc([N+](=O)[O-])c2)N=C(SCc2ccc(Cl)cc2)N1` (stereo not given), the outcome with Rattus norvegicus [1] was Active. Besides, the inhibition in vivo (as a rule, the change of the read-out against control, counted positive when it falls) at 10 mg/kg in the assay on Rattus norvegicus [2] was determined as 12.3%; in the assay with Rattus norvegicus [3], 15.5%; with Rattus norvegicus [4], 26.2%; in the assay with Rattus norvegicus [5] it was 33%; in the assay with Rattus norvegicus [6], 24.1%; with Rattus norvegicus [7], 20%. Moreover, the inhibition in vivo at 10 mg/kg in the assay on Rattus norvegicus [8] came out at 14.9%; in the assay with Rattus norvegicus [9] it was 12.4%; in the assay on Rattus norvegicus [10], 6.7%; with Rattus norvegicus [11] it was 3.1%; in the assay on Rattus norvegicus [12], 2.1%.
`CC1=C(C(=O)Nc2ccc(Br)cc2)C(c2ccc(Cl)cc2Cl)N=C(SCc2ccc(F)cc2)N1` (stereo not given): the result in the assay with Rattus norvegicus [1] was Active. For the same compound, the inhibition in vivo at 10 mg/kg came out at 23.1% with Rattus norvegicus [2]; 27.3% with Rattus norvegicus [3]; 33.3% with Rattus norvegicus [4]; 40.7% with Rattus norvegicus [5]; 38.5% with Rattus norvegicus [6]; 36.4% with Rattus norvegicus [7]. Also, the inhibition in vivo at 10 mg/kg stood at 28.4% in the assay with Rattus norvegicus [8]; 22.7% in the assay on Rattus norvegicus [9]; 16.9% in the assay with Rattus norvegicus [10]; 7.7% in the assay on Rattus norvegicus [11]; 3.6% in the assay with Rattus norvegicus [12].
Regarding `COC(=O)C1=C(C)NC(C)=C(C(=O)OC)C1c1ccccc1[N+](=O)[O-]` [NIFEDIPINE], the outcome in the assay on Rattus norvegicus [1] was Active. Besides, the inhibition in vivo at 10 mg/kg in the assay on Rattus norvegicus [2] worked out at 16.9%; in the assay with Rattus norvegicus [3], 18.6%; in the assay on Rattus norvegicus [4], 24.1%; with Rattus norvegicus [5] it was 38.1%; in the assay on Rattus norvegicus [6], 32.3%; in the assay with Rattus norvegicus [7], 25.6%. Moreover, the inhibition in vivo at 10 mg/kg with Rattus norvegicus [8] came out at 17.5%; in the assay with Rattus norvegicus [9], 11.3%; in the assay with Rattus norvegicus [10], 7.7%; in the assay on Rattus norvegicus [11], 3.1%; in the assay on Rattus norvegicus [12] it was 1.5%.
As for `CC1=C(C(=O)Nc2ccc(F)cc2)C(c2ccc([N+](=O)[O-])cc2)N=C(SCc2ccccc2Cl)N1` (stereo not given), the outcome in the assay with Rattus norvegicus [1] was Active. In addition, the inhibition in vivo at 10 mg/kg was determined as 11.3% in the assay on Rattus norvegicus [2]; 13.9% in the assay on Rattus norvegicus [3]; 17.4% in the assay with Rattus norvegicus [4]; 21.6% in the assay with Rattus norvegicus [5]; 18.5% with Rattus norvegicus [6]; 15.9% in the assay on Rattus norvegicus [7]. The inhibition in vivo at 10 mg/kg was found to be 12.4% in the assay with Rattus norvegicus [8]; 8.8% in the assay on Rattus norvegicus [9]; 6.2% with Rattus norvegicus [10]; 3.1% in the assay on Rattus norvegicus [11]; 1.5% in the assay with Rattus norvegicus [12].
Consider `COc1ccc(C2N=C(SCc3cccc(Cl)c3)NC(C)=C2C(=O)Nc2ccc(F)cc2)cc1OC` (stereo not given), for which the outcome in the assay with Rattus norvegicus [1] was Active. Besides, the inhibition in vivo at 10 mg/kg in the assay on Rattus norvegicus [2] came out at 13.3%; in the assay with Rattus norvegicus [3], 15.5%; in the assay on Rattus norvegicus [4] it was 17.4%; with Rattus norvegicus [5] it was 20.1%; in the assay on Rattus norvegicus [6], 16.4%; in the assay on Rattus norvegicus [7], 14.9%. Besides, the inhibition in vivo at 10 mg/kg with Rattus norvegicus [8] turned out to be 13.4%; with Rattus norvegicus [9], 10.8%; with Rattus norvegicus [10], 8.2%; with Rattus norvegicus [11] it was 5.2%; in the assay on Rattus norvegicus [12], 2.1%.
With `CC1=C(C(=O)Nc2ccc(F)cc2)C(c2ccc([N+](=O)[O-])cc2)N=C(SCc2ccccc2)N1` (stereo not given), in the assay with Rattus norvegicus [1], the outcome was Active. Further, the inhibition in vivo at 10 mg/kg in the assay with Rattus norvegicus [2] came to 21%; in the assay with Rattus norvegicus [3] it was 27.3%; in the assay on Rattus norvegicus [4] it was 32.3%; in the assay with Rattus norvegicus [5] it was 38.7%; in the assay with Rattus norvegicus [6], 38.5%; with Rattus norvegicus [7], 32.3%. The inhibition in vivo at 10 mg/kg with Rattus norvegicus [8] worked out at 23.7%; with Rattus norvegicus [9], 18%; in the assay on Rattus norvegicus [10], 12.3%; in the assay on Rattus norvegicus [11], 7.2%; with Rattus norvegicus [12], 3.1%.
Turning to `COc1ccc(C2N=C(SCc3ccc(Cl)cc3)NC(C)=C2C(=O)Nc2ccc(Br)cc2)cc1` (stereo not given), the result in the assay with Rattus norvegicus [1] was Active. Further, the inhibition in vivo at 10 mg/kg with Rattus norvegicus [2] was 20%; in the assay with Rattus norvegicus [3], 23.7%; with Rattus norvegicus [4], 30.3%; in the assay with Rattus norvegicus [5], 39.2%; with Rattus norvegicus [6] it was 37.9%; in the assay on Rattus norvegicus [7] it was 29.2%. The inhibition in vivo at 10 mg/kg was 22.7% with Rattus norvegicus [8]; 16.5% with Rattus norvegicus [9]; 12.3% in the assay on Rattus norvegicus [10]; 7.2% with Rattus norvegicus [11]; 3.1% with Rattus norvegicus [12].
In the case of `CC1=C(C(=O)Nc2ccc(Br)cc2)C(c2ccc(Cl)cc2Cl)N=C(SCc2ccc(Cl)cc2)N1` (stereo not given), the result with Rattus norvegicus [1] was Active. The inhibition in vivo at 10 mg/kg in the assay with Rattus norvegicus [2] came out at 22.1%; with Rattus norvegicus [3] it was 25.8%; in the assay with Rattus norvegicus [4] it was 30.3%; with Rattus norvegicus [5] it was 39.7%; in the assay with Rattus norvegicus [6], 38.5%; in the assay with Rattus norvegicus [7], 32.3%. Also, the inhibition in vivo at 10 mg/kg stood at 23.2% in the assay with Rattus norvegicus [8]; 17.5% with Rattus norvegicus [9]; 11.8% in the assay on Rattus norvegicus [10]; 6.7% in the assay with Rattus norvegicus [11]; 4.1% with Rattus norvegicus [12].
`CC1=C(C(=O)Nc2ccc([N+](=O)[O-])cc2)C(c2ccc(Br)cc2)N=C(SCc2ccc(Cl)cc2)N1` (stereo not given): in the assay with Rattus norvegicus [1], the outcome was Active. In addition, the inhibition in vivo at 10 mg/kg was determined as 19% in the assay with Rattus norvegicus [2]; 29.4% in the assay on Rattus norvegicus [3]; 34.4% in the assay with Rattus norvegicus [4]; 39.2% with Rattus norvegicus [5]; 37.9% in the assay with Rattus norvegicus [6]; 29.7% in the assay with Rattus norvegicus [7]. Also, the inhibition in vivo at 10 mg/kg in the assay on Rattus norvegicus [8] was 19.1%; with Rattus norvegicus [9], 13.9%; with Rattus norvegicus [10], 10.8%; with Rattus norvegicus [11], 6.2%; in the assay on Rattus norvegicus [12], 3.1%.
Turning to `CC1=C(C(=O)Nc2ccc([N+](=O)[O-])cc2)C(c2cccc([N+](=O)[O-])c2)N=C(SCc2ccccc2)N1` (stereo not given), the result in the assay with Rattus norvegicus [1] was Active. Further, the inhibition in vivo at 10 mg/kg was found to be 14.9% in the assay with Rattus norvegicus [2]; 17.5% in the assay on Rattus norvegicus [3]; 27.2% in the assay on Rattus norvegicus [4]; 32.5% in the assay on Rattus norvegicus [5]; 25.6% with Rattus norvegicus [6]; 21% in the assay on Rattus norvegicus [7]. In addition, the inhibition in vivo at 10 mg/kg with Rattus norvegicus [8] was determined as 16.5%; in the assay on Rattus norvegicus [9] it was 10.3%; with Rattus norvegicus [10] it was 7.7%; with Rattus norvegicus [11], 4.1%; in the assay on Rattus norvegicus [12], 2.6%.
